For data set [1], the target named is T1, Amine oxidase [flavin-containing] B (Homo sapiens, UniProt P27338).
T1 sequence (P27338 whole entry): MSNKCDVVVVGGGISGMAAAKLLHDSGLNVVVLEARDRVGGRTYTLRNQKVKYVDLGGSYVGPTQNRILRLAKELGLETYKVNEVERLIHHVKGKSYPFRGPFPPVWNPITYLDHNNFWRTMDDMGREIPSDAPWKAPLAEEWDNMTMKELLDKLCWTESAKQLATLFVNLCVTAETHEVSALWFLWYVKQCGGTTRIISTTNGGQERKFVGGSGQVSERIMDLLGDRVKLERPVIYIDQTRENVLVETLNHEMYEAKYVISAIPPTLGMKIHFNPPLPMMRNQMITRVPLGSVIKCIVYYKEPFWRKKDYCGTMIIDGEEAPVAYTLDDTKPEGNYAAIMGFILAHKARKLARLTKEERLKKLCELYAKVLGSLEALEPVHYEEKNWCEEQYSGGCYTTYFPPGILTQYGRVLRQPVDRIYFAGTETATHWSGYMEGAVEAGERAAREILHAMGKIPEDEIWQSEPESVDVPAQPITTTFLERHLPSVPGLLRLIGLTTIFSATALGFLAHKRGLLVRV
Nature of the data set: biochemical. The format is cell-based, BTI-TN-5B1-4.

For the next data set, the species on record is Homo sapiens. The data set can be described thus: Selectivity index, ratio of IC50 for human microsomal MAO-A expressed in recombinant baculovirus infected insect BTI-TN-5B1-4 cells to IC50 for human microsomal MAO-B expressed in recombinant baculovirus infected insect BTI-TN-5B1-4 cells.
The target in data set [2] is T2, Amine oxidase [flavin-containing] A (Homo sapiens, UniProt P21397).
T2 sequence (P21397 whole entry): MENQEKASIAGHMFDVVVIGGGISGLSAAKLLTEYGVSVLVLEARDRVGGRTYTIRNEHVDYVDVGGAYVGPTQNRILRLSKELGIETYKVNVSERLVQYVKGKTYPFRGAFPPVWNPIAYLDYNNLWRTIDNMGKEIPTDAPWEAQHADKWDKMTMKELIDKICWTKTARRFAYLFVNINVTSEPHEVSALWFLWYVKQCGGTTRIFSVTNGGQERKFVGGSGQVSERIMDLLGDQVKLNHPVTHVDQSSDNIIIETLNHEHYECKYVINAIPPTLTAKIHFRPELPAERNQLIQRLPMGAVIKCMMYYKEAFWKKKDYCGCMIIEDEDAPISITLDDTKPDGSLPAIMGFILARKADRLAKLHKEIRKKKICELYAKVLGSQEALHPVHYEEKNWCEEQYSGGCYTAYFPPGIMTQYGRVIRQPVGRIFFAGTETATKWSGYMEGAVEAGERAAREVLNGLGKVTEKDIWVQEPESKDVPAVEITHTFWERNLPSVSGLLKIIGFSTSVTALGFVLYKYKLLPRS
The data set can be described thus: Inhibition of human microsomal MAO-A expressed in recombinant baculovirus infected insect BTI-TN-5B1-4 cells assessed as reduction in H2O2 production at 10 uM using p-tyramine as substrate after 15 mins by fluorescence assay.

For data set [3], the target named is T2, Amine oxidase [flavin-containing] A. The data set can be described thus: Inhibition of human microsomal MAO-A expressed in recombinant baculovirus infected insect BTI-TN-5B1-4 cells assessed as reduction in H2O2 production using p-tyramine as substrate after 15 mins by fluorescence assay.
Data set [4] concerns SH-SY5Y. Nature of the data set: Cytotoxicity against human SH-SY5Y cells assessed as cell viability at 10 uM after 24 hrs by MTT assay (reference value: […] +/- 11.7 %). It is filed as functional. Conditions: read-out: Activity. On the technique in general: Tetrazolium dyes change colour on reduction, which living cells bring about.
In data set [5] the test system is SH-SY5Y. The data set can be described thus: Cytotoxicity against human SH-SY5Y cells assessed as reduction in cell viability at 1 to 10 uM after 24 hrs by neutral red uptake assay. The format is functional, cell-based. In short, it runs like this:
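SH-SY5Y cells grown to confluence over 3 days and exposed 24 h to compound at 1 and 10 μM in serum-free medium, with a 0.1% DMSO vehicle control. Neutral red 50 μg/mL added for 2 h at 37 °C. Dye extracted with ethanol/water (1:1) containing 5% acetic acid and read at 540 nm. Uptake expressed as % of control.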

In data set [6] the test system is SH-SY5Y. The data set can be described thus: Cytotoxicity against human SH-SY5Y cells assessed as cell viability at 1 uM after 24 hrs by MTT assay (reference value: […] +/- 11.7 %). It is filed as functional. To be noted: read-out: Activity.
Data set [7] concerns SH-SY5Y. The data set can be described thus: Cytotoxicity against human SH-SY5Y cells assessed as reduction in cell viability at 1 uM after 24 hrs by MTT assay. The format is functional, cell-based.
Data set [8] addresses T1, Amine oxidase [flavin-containing] B. The data set can be described thus: Reversible inhibition of human microsomal MAO-B expressed in recombinant baculovirus infected insect BTI-TN-5B1-4 cells assessed as increase in residual enzyme activity at 40 nM after 60 mins. Conditions: bti-tn-5b1-4, 1 h, 0.04 µM.
The target of data set [9] is T2, Amine oxidase [flavin-containing] A. Nature of the data set: Inhibition of human microsomal MAO-A expressed in recombinant baculovirus infected insect BTI-TN-5B1-4 cells assessed as reduction in H2O2 production at 100 uM using p-tyramine as substrate after 15 mins by fluorescence assay.

Structures are written as SMILES. Calls of active or inactive are those of the source. The calls are words filed in the database; no cut-off is given here.

In the case of `O=C(Nc1ccc(O)cc1)c1coc2ccccc2c1=O`, the IC50 in data set [1] (read-out: IC50) was found to be 1380 nM. Besides, the Ratio IC50 in the data set filed under Homo sapiens was more than 7.2. For the same compound, the INH entry in [2] is on record as “Not Active”.
For `O=C(Nc1ccc(S)cc1)c1coc2ccccc2c1=O`, the IC50 result in data set [1] (bti-tn-5b1-4) and in data set [3] was “Nd(Insoluble)” each time.
Regarding `O=C(Nc1ccc(Cl)c(Cl)c1)c1coc2ccccc2c1=O`, the IC50 result in [1] (bti-tn-5b1-4) and in data set [3] was “Nd(Insoluble)” throughout.
On to `O=C(Nc1cc(Cl)c(Cl)c(Cl)c1)c1coc2ccccc2c1=O`, for which the IC50 entry in data set [1] (bti-tn-5b1-4) and in [3] was “Nd(Insoluble)” throughout.
Take `O=C(Nc1cccc(Cl)c1)c1coc2ccccc2c1=O`: in the data set on SH-SY5Y [4], the viability at 10 µM was found to be 43.7%. The result in the data set with SH-SY5Y [5] was inactive. Moreover, the viability at 1 µM in the data set with SH-SY5Y [6] worked out at 64.3%.
Turning to `Cc1ccc(NC(=O)c2coc3ccccc3c2=O)cc1C`, the outcome in the data set with SH-SY5Y [7] and with SH-SY5Y [5] was inactive. For the same compound, the viability at 10 µM in the data set with SH-SY5Y [4] amounted to 74.5%.
Turning to `C[C@H](NCc1ccc(OCc2cccc(F)c2)cc1)C(N)=O` [SAFINAMIDE], the “inhibition (INH)” value in data set [8] was “Active”. In data set [9], the INH result is “Not Active”.

By IC50 is commonly meant the point on the concentration scale where inhibition reaches its midpoint.

For the origin of these results see ChEMBL document CHEMBL4477205, “Discovery of New Chemical Entities for Old Targets: Insights on the Lead Optimization of Chromone-Based Monoamine Oxidase B (MAO-B) Inhibitors” (J Med Chem, 2016).
